According to ChEMBL document CHEMBL4118063, “Design, synthesis and evaluation of aromatic heterocyclic derivatives as potent antifungal agents” (Eur J Med Chem, 2017):
≈ marks a conversion by molar mass, not a printed value.

Experiments:
Type in all cases: functional
[1] = tested on: Candida albicans; test: Antifungal activity against Candida albicans CPCC 400523 by broth microdilution method
In short: (§1)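 Serial twofold-style dilution in growth medium per NCCLS broth microdilution guidelines. Compounds dissolved in DMSO before dilution. Fluconazole and itraconazole served as positive controls. MIC was read as the lowest concentration that prevents visible fungal growth.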

[2] = tested on: Cryptococcus neoformans; test: Antifungal activity against Cryptococcus neoformans cgmcc 2.3161 by broth microdilution method; in short: as §1
[3] = tested on: Candida albicans; test: Antifungal activity against Candida albicans ATCC SC5314 by broth microdilution method; in short: as §1
[4] = tested on: Aspergillus fumigatus; test: Antifungal activity against Aspergillus fumigatus GIM 3.524 by broth microdilution method; in short: as §1
[5] = tested on: Candida tropicalis; test: Antifungal activity against Candida tropicalis cgmcc 2.3739 by broth microdilution method; in short: as §1

Compound | MIC [1] [µg/mL] | MIC [2] [µg/mL] | MIC [3] [µg/mL] | MIC [4] [µg/mL] | MIC [5] [µg/mL]
CC(C)OC(=O)[C@H](Cn1ccnc1)NC(=O)c1cc(-c2ccc(F)cc2)on1 | 2 (≈ 5.18 µM) | 2 (≈ 5.18 µM) | 1 (≈ 2.59 µM) | 8 (≈ 20.7 µM) | 0.0312 (≈ 0.0809 µM)
CC(C)COC(=O)[C@H](Cn1ccnc1)NC(=O)c1ccc(-c2ccccc2)s1 | 4 (≈ 10.1 µM) | > 16 | 2 (≈ 5.03 µM) | > 16 | 0.125 (≈ 0.314 µM)
CCC(C)n1ncn(-c2ccc(N3CCN(c4ccc(OCC5COC(Cn6cncn6)(c6ccc(Cl)cc6Cl)O5)cc4)CC3)cc2)c1=O (stereo not given) [ITRACONAZOLE] | 0.125 (≈ 0.177 µM) | 1 (≈ 1.42 µM) | 0.0312 (≈ 0.0443 µM) | 1 (≈ 1.42 µM) | 0.0312 (≈ 0.0443 µM)
CC(C)OC(=O)[C@H](Cn1ccnc1)NC(=O)c1ccc(-c2ccccc2)s1 | 8 (≈ 20.9 µM) | 16 (≈ 41.7 µM) | 8 (≈ 20.9 µM) | > 16 | 1 (≈ 2.61 µM)
CC(C)COC(=O)[C@H](Cn1ccnc1)NC(=O)c1cnc(-c2ccccc2)nc1 | 0.5 (≈ 1.27 µM) | 2 (≈ 5.08 µM) | 0.25 (≈ 0.635 µM) | > 16 | 0.125 (≈ 0.318 µM)
Cc1cc(C(=O)N[C@@H](Cn2ccnc2)C(=O)OC(C)C)nn1-c1ccccc1 | > 16 | > 16 | > 16 | > 16 | 4 (≈ 10.5 µM)
CC(C)COC(=O)[C@H](Cn1ccnc1)NC(=O)c1cc(-c2ccc(Br)cc2)on1 | 0.125 (≈ 0.271 µM) | 2 (≈ 4.34 µM) | 0.0312 (≈ 0.0677 µM) | > 16 | 0.0312 (≈ 0.0677 µM)
CC(C)OC(=O)[C@H](Cn1ccnc1)NC(=O)c1ccc(-c2ccccc2)o1 | > 16 | > 16 | > 16 | > 16 | 8 (≈ 21.8 µM)
CC(C)OC(=O)[C@H](Cn1ccnc1)NC(=O)c1csc(-c2ccccc2)n1 | > 16 | > 16 | > 16 | > 16 | > 16
CC(C)COC(=O)[C@H](Cn1ccnc1)NC(=O)c1coc(-c2ccccc2)n1 | > 16 | > 16 | > 16 | > 16 | 4 (≈ 10.5 µM)
CC(C)COC(=O)[C@H](Cn1ccnc1)NC(=O)c1nc(-c2ccccc2)cs1 | > 16 | 2 (≈ 5.02 µM) | > 16 | > 16 | 0.125 (≈ 0.314 µM)
CC(C)COC(=O)[C@H](Cn1ccnc1)NC(=O)c1csc(-c2ccccc2)n1 | > 16 | > 16 | > 16 | > 16 | > 16
Cc1ccc(-c2cc(C(=O)N[C@@H](Cn3ccnc3)C(=O)OCC(C)C)no2)cc1 | 0.5 (≈ 1.26 µM) | 0.5 (≈ 1.26 µM) | 0.125 (≈ 0.315 µM) | 8 (≈ 20.2 µM) | 0.0312 (≈ 0.0788 µM)
Cc1nc(-c2ccccc2)sc1C(=O)N[C@@H](Cn1ccnc1)C(=O)OCC(C)C | 1 (≈ 2.42 µM) | 8 (≈ 19.4 µM) | 0.25 (≈ 0.606 µM) | > 16 | 0.125 (≈ 0.303 µM)
